Screening results as filed in PubChem.
SENP1 FRET inh: inhibitors of human SENP1 SUMO protease catalytic domain. Q9P0U3. recombinant SENP1 catalytic domain, CyPet-SUMO1-YPet FRET cleavage. inhibition, % at 10 µM. hit rate 0.21% among 360,000. AID 624204;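 active = inhibition at least 30% at 10 µM, raw YFP signal under a set limit, fluorescence ratio 0.5 to 1.5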
Target sequence (Q9P0U3 419-644 limits assumed): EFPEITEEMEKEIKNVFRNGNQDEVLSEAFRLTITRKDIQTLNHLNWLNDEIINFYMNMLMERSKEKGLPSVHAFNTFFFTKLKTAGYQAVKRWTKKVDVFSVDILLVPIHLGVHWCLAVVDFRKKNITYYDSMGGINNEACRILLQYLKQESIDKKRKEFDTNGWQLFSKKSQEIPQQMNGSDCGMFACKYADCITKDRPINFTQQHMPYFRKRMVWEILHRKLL
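Material – human SENP1 catalytic domain · Input – SENP1 enzyme, 20 pM final · Compound dosing – single concentration of 10 µM compound, 0.5% DMSO final · Timing – enzyme reaction for 50 min at room temperature, dark · Measured by – FRET fluorescence in CFP and YFP emission channels · Control set – no-enzyme wells low, DMSO-plus-enzyme wells high control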
HNF4A DNA FP: change in binding of human HNF4 alpha to DNA; P41235; HNF4a-FITC DNA binding, fluorescence polarization, 1 h; activity change, % at 10 µM; hit rate 0.3% among 360,000; AID 1224865; in the data active = activity change above about 30%, passing the limit was not always enough
Target sequence (P41235 whole entry, looked up): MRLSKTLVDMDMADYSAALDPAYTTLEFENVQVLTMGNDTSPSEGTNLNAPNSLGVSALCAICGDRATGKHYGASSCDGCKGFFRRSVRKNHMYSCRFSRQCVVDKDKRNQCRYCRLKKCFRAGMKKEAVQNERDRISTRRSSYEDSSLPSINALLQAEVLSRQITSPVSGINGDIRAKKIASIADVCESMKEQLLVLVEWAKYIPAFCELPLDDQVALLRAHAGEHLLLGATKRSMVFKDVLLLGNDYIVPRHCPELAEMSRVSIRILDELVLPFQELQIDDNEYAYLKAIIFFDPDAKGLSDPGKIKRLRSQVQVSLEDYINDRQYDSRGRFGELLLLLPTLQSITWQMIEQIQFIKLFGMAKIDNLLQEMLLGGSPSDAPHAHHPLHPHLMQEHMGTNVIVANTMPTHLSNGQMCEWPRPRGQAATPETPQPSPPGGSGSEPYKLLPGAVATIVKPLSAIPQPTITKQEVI
Cardio protect: protects H9c2 cardiomyocytes from peroxide injury; protection from H2O2 cell death, % at 20 µM; AID 588492; H2O2 injury protection, ATPLite, 2 h; hit rate 0.63% among 360,000;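 active = compounds giving at least 50% protection of heart cells from peroxide-induced death in the single-dose screen, raw or plate-pattern-corrected value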
Myeloid diff MLP: compounds promoting myeloid differentiation; calls only at 10 µM; ER-HoxA9 myeloid progenitors, lysozyme-GFP differentiation, flow cytometry; hit rate 1% among 360,000; AID 624256;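 active = normalized GFP-positive differentiation at or above the plate's own cutoff, the solvent-only control mean plus 3 SD; inconclusive = no clear call, values can overlap the other calls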;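 note: cells exposed to compound for four days before flow analysis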
Granule exo inh: blocks lytic granule exocytosis. TALL-104 LAMP-1 surface exposure, flow cytometry; cells stimulated with thapsigargin and PMA. inhibition, % at 10 µM. hit rate 0.66% among 360,000;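 active = inhibition above about 55%, limit read from the data; inconclusive = no clear call, values can overlap the other calls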
DSG3 Ab inh: blocks pemphigus antibody binding to human desmoglein-3; DSG3-coupled beads, scFv-anti-DSG3-GFP binding, flow cytometry; stronger effect = lower value; binding (percent of control), % at 10 µM; hit rate 0.48% among 310,000; AID 588358;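 active = binding more than 3 SD below its plate's average and above zero; inconclusive = below that plate limit but binding exactly zero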
Exocytosis CP01: blocks lytic granule exocytosis; shares compounds with Granule exo inh; TALL-104 cells, LAMP-1 externalization, flow cytometry; stimulated with PMA plus thapsigargin; inhibition, % at 10 µM; hit rate 11% among 1,500; AID 651954; in the data active = inhibition above about 60%
Each line names hits and unclear results; the compound was inactive in the other large screens (follow-up assays come after a bar, where shown). Shown are actives, neighbours in structure and some others; about 3% of the full set was active somewhere.

CCOc1ccc(/C=N/OC(C)C(=O)NCc2ccc3c(c2)OCO3)cc1 (centres undefined)	none
Cc1[nH]c2ccccc2c1CC#N	none
Cc1ccc(C)c(S(=O)(=O)N2CCCC2CNC(=O)C(=O)NCc2ccccc2C)c1 (centres undefined)	none
CC(Oc1ccc(Cl)cc1)C(=O)N(C)CC(=O)Nc1ccc(N2CCOCC2)cc1 (centres undefined)	none
CCSc1nc2c(c(=O)[nH]c(=O)n2C)n1CC(O)COc1ccccc1 (centres undefined)	Granule exo inh 87.1 | Exocytosis CP01 inactive
O=C(O)C(Cc1ccccc1)N1C(=O)/C(=C/c2ccccc2)SC1=S (centres undefined)	none
N#CCC(=O)N/N=C/c1cn(Cc2ccccc2C#N)c2ccccc12	none
COc1ccc(S(=O)(=O)N(C)C[C@H]2Oc3ccc(NC(=O)c4ccncc4)cc3C(=O)N([C@H](C)CO)C[C@@H]2C)cc1	none
CC1=C(C(=O)OCc2ccccc2)C(c2ccc(Br)cc2)NC(=O)N1CCCCCC(=O)O (centres undefined)	none
O=C(Cn1sc2ccccc2c1=O)Nc1ccc(F)cc1	Granule exo inh 64.5 | Exocytosis CP01 103.6
O=C(Nc1nc2ccccc2n1CCN1CCOCC1)c1ccc(COc2ccccc2Br)o1	Granule exo inh 70 | Exocytosis CP01 80
CCOc1ccc(C(C)=O)cc1CN1C(=O)NC(C)(C2CC2)C1=O (centres undefined)	none
COc1cc(/C=N/NC(=O)c2cc(-c3cccc(OC(C)C)c3)nc3ccccc23)ccc1O	none
Cc1sc2nc(CC(=O)N3CCCC3)[nH]c(=O)c2c1C	none
Cn1c(SCc2cccc(C#N)c2)nc2ccccc2c1=O	Granule exo inh 70.7 | Exocytosis CP01 inactive
COc1ccc(C(=O)N(CCc2ccccc2)Cc2cccs2)c(OC)c1	Granule exo inh 63.6 | Exocytosis CP01 inactive
CCn1c2ccccc2c2cc(NC(=O)CSc3nnc(-c4ccccc4)o3)ccc21	Myeloid diff MLP active, Granule exo inh 87 | Exocytosis CP01 inactive
C[C@@H]1COc2cc(N3CC[C@H](O)C3)ccc2S(=O)(=O)N1	none (no result: Cardio protect, DSG3 Ab inh)
CCOc1ccc(S(=O)(=O)Nc2cc(SCC(=O)O)c(O)c3ccccc23)cc1	none
O=C(Nc1ccc(Br)cc1)c1cccc2c1C(=O)N(C1CCCCC1)C2	none
COc1ccc(C(C(=O)NC2CCCCC2)N(C(=O)c2ccco2)c2ccccc2OC)cc1 (centres undefined)	none
Cc1ccnc(NC(=O)C2CCN(S(=O)(=O)c3ccc(C)c(C)c3)CC2)c1	Granule exo inh 65.4 | Exocytosis CP01 inactive
COc1cccc(/C=N/NC(=O)CNC(=O)CCc2ccccc2)c1O	none
CCN1CCN(c2ccc(NC(=O)CCc3c(C)nc4c(-c5ccc(F)cc5)c(C)nn4c3C)cc2)CC1	Granule exo inh 57.2 | Exocytosis CP01 inactive
COCCCn1c(SCc2ccccc2)nc2cc(OC)c(OC)cc2c1=N	Granule exo inh 84.0 | Exocytosis CP01 inactive
COc1ccc(CNC(=O)C(c2ccccc2F)N(C(=O)c2csnn2)C2CC2)cc1 (centres undefined)	none
CCCN(C(=O)COc1ccc(Cl)cc1Cl)c1c(N)n(Cc2ccccc2)c(=O)[nH]c1=O	Granule exo inh 83 | Exocytosis CP01 inactive
COc1ccc(/C=N/NC(=O)c2ccc(CSc3nc(C)cc(C)n3)cc2)cc1O	none
Cc1ccccc1CNC(=O)C1CCCN(c2nnc(C)c3c(C)n(-c4ccccc4)nc23)C1 (centres undefined)	Granule exo inh 74.2 | Exocytosis CP01 inactive
Cc1cccn2c(=O)c3cc(C(=O)NC4CCCCC4)c(=N)n(Cc4ccc(F)cc4)c3nc12	Granule exo inh 70.2, DSG3 Ab inh inconclusive | Exocytosis CP01 inactive
CC(C)NC(=O)Cn1cc(C(=O)C(=O)N2CCOCC2)c2ccccc21	none (no result: DSG3 Ab inh)
CCOc1ccccc1CN1CCNC(=O)C1CC(=O)NCc1ccccn1 (centres undefined)	Myeloid diff MLP inconclusive
COc1ccccc1NC(=O)c1ccc(C(=O)c2ccccc2)o1	Granule exo inh 86 | Exocytosis CP01 inactive
CCN(CC)c1cc(C)c2cc(NC(=O)c3cccs3)ccc2n1	Granule exo inh 66.8 | Exocytosis CP01 inactive
Cc1ccc2nc(N(CCCN(C)C)C(=O)c3cc(-c4cccs4)nc4ccccc34)sc2c1	Granule exo inh 71.8 | Exocytosis CP01 inactive
Cc1c(O)ccc(/C=N/Nc2nc(-c3cccnc3)nc3ccccc23)c1O	none
COc1ccc(Cl)cc1C(=O)Nc1ccccc1N1CCCCC1	Granule exo inh 56.8 | Exocytosis CP01 inactive
CSCC[C@H](N)C(=O)N1CCC(C(=O)N[C@H](C(=O)NCc2ccccc2F)C(C)C)CC1	none (no result: DSG3 Ab inh)
O=C(NCC1CCCN1S(=O)(=O)c1cccs1)c1ccc([N+](=O)[O-])cc1 (centres undefined)	none
CC1(C)CC(C(CCN(Cc2ccccc2)C(=O)c2ccco2)c2ccc(F)cc2)CCO1 (centres undefined)	none
COc1cccc2c(=O)n(CC(=O)Nc3ccccc3)ccc12	none
O=C(O)c1ccc2c(c1)S(=O)(=O)c1ccccc1C2=O	none
CC(C)c1ccc(NC(=S)N2CCN(S(=O)(=O)c3ccccc3)CC2)cc1	Granule exo inh 65 | Exocytosis CP01 inactive
COc1ccc(N2C(=O)CC(Cc3ccccc3)C2=O)cc1 (centres undefined)	none
Cc1onc(-c2c(F)cccc2Cl)c1C(=O)Nc1sc2c(c1C(N)=O)CCC2	Granule exo inh 56.2 | Exocytosis CP01 inactive
O=C(c1ccco1)N(CCC(c1ccccc1)c1ccco1)Cc1ccc(F)cc1 (centres undefined)	Myeloid diff MLP active, Granule exo inh 59.0 | Exocytosis CP01 inactive
CSCC[C@H](NC(=O)Nc1cccc(C(F)(F)F)c1)C(=O)O	none
CCCCCCCN1C/C=C\C(c2ccc(OC)cc2)N(Cc2ccc(F)cc2)C(=O)[C@H]1Cc1ccccc1 (some centres undefined)	none
COc1ccccc1CNC(=O)N/C=C/c1ccc(Cl)cc1	none
CCOc1ccc(Br)cc1S(=O)(=O)Nc1cccc(S(=O)(=O)N2CCOCC2)c1	Granule exo inh 97 | Exocytosis CP01 inactive
O=C(CC1C(=O)NCCN1CC(c1ccccc1)c1ccccc1)NC1CC1 (centres undefined)	none
CN(CCOc1ccccc1)CC(=O)Nc1ccc([N+](=O)[O-])cc1Cl	Granule exo inh 72.9 | Exocytosis CP01 inactive
O=C(CCN1CCOCC1)c1ccc(Br)cc1	Granule exo inh 95.7 | Exocytosis CP01 inactive
COc1ccccc1N1CCN(CC(=O)NCC2CCCO2)CC1 (centres undefined)	Granule exo inh 58.2 | Exocytosis CP01 inactive
